Assay results reported in ChEMBL document CHEMBL2311488 (Bioorg Med Chem Lett, 2013).
Converted amounts (≈) assume the structure as drawn.

Columns and labels:
Rattus norvegicus = species on record: Rattus norvegicus; test: in vitro; settings: liver microsomes
physchem = settings: pH 6.8
in vitro = settings: human, liver microsomes
[1] = target: T1, Neuropeptide Y receptor type 5 (Mus musculus, UniProt O70342); test: Displacement of [125I]PYY from mouse NPY-Y5 receptor
T1 sequence (O70342 whole entry): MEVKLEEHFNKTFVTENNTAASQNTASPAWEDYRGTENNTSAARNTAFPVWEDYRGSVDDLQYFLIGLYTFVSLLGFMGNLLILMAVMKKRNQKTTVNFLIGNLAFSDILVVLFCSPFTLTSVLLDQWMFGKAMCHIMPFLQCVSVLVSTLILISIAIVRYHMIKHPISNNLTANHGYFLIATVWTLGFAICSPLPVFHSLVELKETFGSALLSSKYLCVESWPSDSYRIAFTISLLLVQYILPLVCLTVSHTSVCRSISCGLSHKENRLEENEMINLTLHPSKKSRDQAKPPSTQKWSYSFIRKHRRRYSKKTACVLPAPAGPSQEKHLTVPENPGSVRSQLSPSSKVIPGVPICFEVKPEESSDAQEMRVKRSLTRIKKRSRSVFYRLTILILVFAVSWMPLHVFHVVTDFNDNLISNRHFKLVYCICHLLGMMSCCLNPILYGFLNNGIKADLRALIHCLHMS

[2] = Drug uptake in mouse CSF at 0.5 mg/kg, iv at 30 mins; type: ADME, organism-based, Cerebrospinal fluid; set-up: dose 0.5 mg/kg, route intravenous; settings: read-out: Drug uptake
How it was run: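 CSF drug concentration was measured 30 min after a 0.5 mg/kg intravenous dose.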

Mus musculus [3] = test: Antiobesity activity in DIO mouse assessed as reduction of [cPP1to7, NPY19 to 23, Ala31, Aib32, Gln42]-induced food intake at 12.5 mg/kg, po administered 1 hr prior to [cPP1to7, NPY19 to 23, Ala31, Aib32, Gln42] induction measured after 2 hrs relative to vehicle-treated control; type: functional; set-up: scale not given: the % may be the effect or the level left
How it was run: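 Mice received oral compound at 12.5 mg/kg 1 h before treatment with a Y5-selective agonist peptide. Food intake was then compared with the increase the agonist induces.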

Mus musculus [4] = test: Toxicity in mouse assessed as appearance of abnormal behavior at 6.25 to 25 mg/kg, po bid measured for 21 days; type: organism-based; set-up: dose 6.25-25 mg/kg, route oral; settings: in vivo, 504 h
How it was run: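 Diet-induced obese mice were given compound orally for 21 days and watched for abnormal behavior during dosing.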

Mus musculus [5] = test: Antiobesity activity against DIO mouse assessed as reduction of body weight administered as po bid measured for 21 days; type: functional, organism-based
How it was run: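 Diet-induced obese mice were dosed orally for 21 days, with body weight gain compared against a control group (n = 7).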

Compound	remaining at 0.5 h (Rattus norvegicus) [%]	solubility kinetic (physchem) [µM]	remaining at 0.5 h (in vitro) [%]	IC50 [1] [nM]	concentration at 0.5 h [2] [ng/mL]	Activity (Mus musculus [3]) [%]	Activity (Mus musculus [4])	Activity (Mus musculus [5])
CCS(=O)(=O)c1ccc2[nH]c(O[C@H]3CC[C@H](c4ccccc4)CC3)nc2c1	93.8	6.1 (≈ 2.35 µg/mL)	> 99.9	3.75				
CCS(=O)(=O)c1ccc2nc(Oc3cccc(OC(F)(F)F)c3)[nH]c2c1	86.2	> 50	97.1	7.11				
CCS(=O)(=O)c1ccc2[nH]c(C(=O)c3ccc(-c4ccccc4)cc3)nc2c1	> 99.9	0.3 (≈ 0.117 µg/mL)	> 99.9	2.61				
CCS(=O)(=O)c1ccc2[nH]c(C3(c4ccc(-c5ccccc5)cc4)CC3)nc2c1	81.3	0.5 (≈ 0.201 µg/mL)	88.5	608				
CCS(=O)(=O)c1ccc2nc(Cc3ccc(-c4ccccc4)cc3)[nH]c2c1	74.3	3 (≈ 1.13 µg/mL)	87.6	112				
CCS(=O)(=O)c1ccc2nc(OCC(F)(F)c3ccccc3)[nH]c2c1	83.8	> 50	97.9	4.39	1.7			
CCS(=O)(=O)c1ccc2nc(OCCc3ccccc3)[nH]c2c1	37.6	> 50	88.1	25				
CCS(=O)(=O)c1ccc2[nH]c(SCc3cccc(Cl)c3)nc2c1	0.13	27.5 (≈ 10.1 µg/mL)	63.7	12.1				
CCS(=O)(=O)c1ccc2nc(Oc3ccc(-c4ccccc4)cn3)[nH]c2c1	> 99.9	45.2 (≈ 17.2 µg/mL)	89.2	96.4				
CCS(=O)(=O)c1ccc2[nH]c(Oc3ccccc3C(F)(F)F)nc2c1		> 50		3190				
CCS(=O)(=O)c1ccc2nc(OCc3cccc(Cl)c3)[nH]c2c1	37.9	49.9 (≈ 17.5 µg/mL)	88.5	80.4				
CCS(=O)(=O)c1ccc2nc(C(F)(F)c3ccc(-c4ccccc4)cc3)[nH]c2c1	78.3	0.3 (≈ 0.124 µg/mL)	0.1	48.6				

The remaining molecules from weak to strong by IC50 [1], led by results:

remaining at 0.5 h (Rattus norvegicus) [%]	solubility kinetic (physchem) [µM]	remaining at 0.5 h (in vitro) [%]	IC50 [1] [nM]	concentration at 0.5 h [2] [ng/mL]	Compound	Activity (Mus musculus [3]) [%]	Activity (Mus musculus [4])	Activity (Mus musculus [5])
86.9	> 50	95.2	98.1		CCS(=O)(=O)c1ccc2nc(Oc3ccc(C(F)(F)F)cc3)[nH]c2c1			
88.4	> 50	> 99.9	41.2		CCS(=O)(=O)c1ccc2[nH]c(Oc3cccc(C(F)(F)F)c3)nc2c1			
91.6	> 50	92.8	22.4		CCS(=O)(=O)c1ccc2[nH]c(Oc3ccc(OC(F)(F)F)cc3)nc2c1			
77.3	4.2 (≈ 1.59 µg/mL)	29.1	9.55		CCS(=O)(=O)c1ccc2[nH]c(Oc3cccc(-c4ccccc4)c3)nc2c1			
	> 50		4.07		CCS(=O)(=O)c1ccc2[nH]c(Oc3ccc(-c4ccccn4)cc3)nc2c1			
> 99.9	39.7 (≈ 15.1 µg/mL)	98.6	2.92	2.9	CCS(=O)(=O)c1ccc2[nH]c(Oc3ccc(-c4ccccc4)nc3)nc2c1	50.8	Non-toxic	Dose-dependent effect
> 99.9	2.5 (≈ 0.946 µg/mL)	> 99.9	2.82		CCS(=O)(=O)c1ccc2[nH]c(Oc3ccc(-c4ccccc4)cc3)nc2c1			
